# Assay outcomes as filed in PubChem.
# Neddylation inh: cullin neddylation inhibition | TR-FRET cullin neddylation, biochemical | calls only at 25 µM | 360,000 tested, 0.58% active | P61081+Q13564 | AID 651699; in the data active means inhibition above about 36%
# procasp7 counter: counter-screen: procaspase-7 (human) activation. recombinant procaspase-7, Ac-DEVD-pNA absorbance 405 nm; D23A/D198A/D206A triple mutant, cannot self-cleave; scale: DMSO 0, 5 µM enzyme 100. P55210. 330,000 tested, 0.093% active. activation, % at 8.5 µM;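 active means percent activation above the screen-wide mean plus 3 SD, cut at about 25% in these data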
# Target sequence (P55210 whole entry D23A/D198A/D206A): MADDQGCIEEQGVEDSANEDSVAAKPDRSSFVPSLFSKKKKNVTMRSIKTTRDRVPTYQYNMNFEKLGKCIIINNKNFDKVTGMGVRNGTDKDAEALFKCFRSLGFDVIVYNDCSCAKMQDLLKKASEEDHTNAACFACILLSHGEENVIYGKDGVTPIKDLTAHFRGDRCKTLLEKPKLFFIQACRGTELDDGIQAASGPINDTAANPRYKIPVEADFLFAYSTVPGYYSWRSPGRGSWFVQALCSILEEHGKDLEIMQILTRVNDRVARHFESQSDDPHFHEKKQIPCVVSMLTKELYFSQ
#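 Detection: p-Nitroaniline absorbance at 405 nm, read at 0 and 120 min; system: Uncleavable procaspase-7 mutant enzyme; evaluation: % activation from two-timepoint absorbance difference, scaled to controls; times: 1 h enzyme–compound preincubation and 2 h substrate reaction, both 25 °C; buffer or medium: Zinc-free HEPES pH 7.4 with 300 mM NaCl, 0.01% Triton X-100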
# PolyA inh: inhibitors of polyadenylation in S. cerevisiae. S. cerevisiae SKY197-pL101 polyadenylation reporter, beta-gal luminescence; efflux-impaired pdr1/pdr3 knockout yeast; score 100 = 6 SD above DMSO. activity score, % at 12 µM. 300,000 tested, 0.02% active. AID 1875;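 active means lowest replicate activity score at least 50, where 100 means six control SD above control mean; inconclusive means lowest score under 50 but half or more replicates reach 50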;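 further: yeast exposed to compound for 9 h at 30 °C; higher score means more reporter readthrough which indicates perturbed polyadenylation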
# IMP-1 inh: inhibitors of Pseudomonas aeruginosa IMP-1 metallo-beta-lactamase. inhibition, % at 5.6 µM. purified IMP-1, nitrocefin hydrolysis, epi-absorbance fluorescence. AID 1556. 290,000 tested, 0.45% active;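 active means inhibition above the mean plus 3 SD of all compounds in the same screening run, cut at about 4.5% in these data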;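 further: 0% = IMP-1 with DMSO and 100% = DMSO wells lacking enzyme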
#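 Assay system: purified recombinant IMP-1 beta-lactamase. Input: IMP-1 0.2 nM before substrate addition. Buffer or medium: Zinc- and detergent-supplemented HEPES buffer, pH 7.1. Schedule: 25 °C, 15 min preincubation, 25 min reaction. Signal: Epi-absorbance fluorescence, 480 nm excitation, 530 nm emission. Evaluation: percent inhibition from optical density relative to buffer-blank wells.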
# procasp3 activ: procaspase-3 (human) activation. AID 463141. 330,000 tested, 0.11% active. P42574. activation, % at 8.5 µM. recombinant procaspase-3 D3A, Ac-DEVD-pNA absorbance 405 nm;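 active means activation above the mean of all tested compounds plus 3 SD, cut at about 21% in these data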;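 further: 0% = DMSO alone and 100% = DMSO wells spiked with extra 5 µM PC-3 D3A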
# Target sequence (P42574 whole entry D9A/D28A/D175A): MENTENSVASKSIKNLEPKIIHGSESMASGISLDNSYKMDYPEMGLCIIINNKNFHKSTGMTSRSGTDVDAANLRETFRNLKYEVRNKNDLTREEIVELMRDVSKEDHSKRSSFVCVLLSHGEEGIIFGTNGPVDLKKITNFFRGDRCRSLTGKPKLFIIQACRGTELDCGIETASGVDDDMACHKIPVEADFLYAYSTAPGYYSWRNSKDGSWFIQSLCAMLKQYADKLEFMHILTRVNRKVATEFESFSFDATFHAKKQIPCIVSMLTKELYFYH
#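 Test system: Procaspase-3 D3A mutant, all three cleavage aspartates alanine | Dosing: Single dose, 8.5 µM nominal compound, 0.8% DMSO | Schedule: 1 h preincubation, 2 h reaction | Technique: 405 nm absorbance of p-nitroaniline, reads at 0 and 120 min | Repeats: One well per compound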
# VIM-2 inhibitor: inhibitors of Pseudomonas aeruginosa VIM-2 metallo-beta-lactamase; purified VIM-2, nitrocefin hydrolysis, epi-absorbance fluorescence; inhibition, % at 5.6 µM; 290,000 tested, 0.89% active; AID 1527;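 active means inhibition above the mean of all tested compounds plus 3 SD, cutoff set per screening run, cut at about 7.5% in these data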;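 further: red hydrolysis product quenches plate fluorescence so inhibitors raise well fluorescence; 0% = enzyme with DMSO and 100% = DMSO without enzyme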
# Neddyl inh conf: confirmation of human cullin neddylation inhibitors; shares compounds with Neddylation inh; TR-FRET cullin neddylation biochemical assay; calls only at 25 µM; 1,800 tested, 13% active; in the data active means inhibition above about 40%;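 further: neddylation substrate is the cullin 1 ring ligase complex with SKP2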
# Numbers without * were called inactive; i = inactive; u = inconclusive; x = no result shown; + = active, no number. This is a sample that favours compounds with a hit; in the whole collection about 1.7% have one here.
SMILES,Neddylation inh,procasp7 counter,PolyA inh,IMP-1 inh,procasp3 activ,VIM-2 inhibitor,Neddyl inh conf
Cc1c(OCc2ccc(C(=O)O)o2)ccc2c3c(c(=O)oc12)CCC3,+,3,21,0,12,6,i
Cn1cc(/C=N/NC(=O)c2cc3cc(Br)ccc3o2)c2ccccc21,i,-11,7,-2,-5,-4,x
Cc1cccc(NC(=O)/C(C#N)=C/c2ccc(Cl)cc2)n1,i,-6,-16,-2,-9,-2,x
COc1ccc(C2C3=C(Nc4ncnn42)c2ccccc2CCC3)cc1 (stereo unspecified),+,3,21,-3,3,-3,i
COc1ccc(CCNC(=O)c2cc3c(=O)n4ccccc4nc3n(CCN3CCOCC3)c2=N)cc1,+,-5,-27,-2,-8,3,i
C#CCSc1[nH]c(=O)cc(C)c1C#N,i,5,14,-1,-5,1,x
Cc1ccc(NC(=O)c2ccc3c(=O)n4c(nc3c2)CCCCC4)cc1F,i,-4,14,-2,-4,1,x
O=c1[nH]c(C2C3CC4CC(C3)CC2C4)nc2ccccc12 (stereo unspecified),i,7,-7,-2,-4,0,x
N#Cc1ccc(-c2ccc(OCC(=O)Nc3cccnc3)cc2)cc1,+,x,-8,-2,x,-3,i
COc1cccc(N2CCN(Cc3nc(N)nc(Nc4ccccc4OC)n3)CC2)c1,i,-10,6,-4,8,-4,x
CCc1ccc(-c2ccc3nnc(SCC(N)=O)n3n2)cc1,+,-2,-9,-6,7,-2,i
O=C(OC(C(=O)O)C(OC(=O)c1ccccc1)C(=O)NCc1ccccc1)c1ccccc1 (stereo unspecified),i,2,8,6.4*,5,1,x
O=C(Oc1ccc2ccc(=O)oc2c1)c1ccccc1,x,0,2,-2,-10,1,x
CC(C)(C)c1ccc(/C=N/NC(=S)NCc2ccccc2)cc1,i,3,9,-3,7,0,x
CCOc1ccc(/C=N/NC(=O)c2cc3c(OC)cccc3[nH]2)cc1,+,-1,-12,4,0,0,i
CCOc1ccccc1N1CCN(Cc2cccc(OC)c2O)CC1,i,-3,1,-1,1,0,x
O=C(Nc1ccccn1)c1ccc2ccccc2n1,i,7,-31,-3,-20,-1,x
COc1cc(/C=C2\SC(=S)N(NC(=O)c3ccc(O)c(OC)c3)C2=O)ccc1O,i,-12,-13,-8,-11,-6,x
CCOC(=O)c1cn2nc(Oc3cccc(F)c3)ccc2n1,+,2,-9,-1,9,0,i
CC(C)(C)NC(=O)CN(C(=O)c1snc(C(=O)NC2CCCCC2)c1N)c1ccccc1F,+,10,1,-1,0,3,i
CC(=O)c1ccc(-c2cccc(-c3nc4ccccn4c3NC3CCCCC3)c2)cc1,+,-2,-13,x,-5,x,i
CC(C)(C)c1ccc(OCC(=O)N/N=C/c2ccc(N3CCOCC3)cc2)cc1,+,6,1,-1,3,-1,i
COc1cc(/C=C2\SC(=S)N(NS(=O)(=O)c3ccccc3)C2=O)ccc1O,i,0,85*,-8,-21,-6,x
COc1ccc2[nH]c(=O)c(CN(Cc3nnnn3Cc3ccccc3)CC3CCCO3)cc2c1 (stereo unspecified),+,-21,6,-4,-11,-2,i
Cc1cc(C)c(C)c(S(=O)(=O)N2CCC(C(=O)NNC(=O)c3ccccc3O)CC2)c1C,+,-6,18,x,-2,x,x
SMILES,Neddylation inh,procasp7 counter,PolyA inh,IMP-1 inh,procasp3 activ,VIM-2 inhibitor,Neddyl inh conf
Cc1nc2scc(C)n2c(=O)c1S(=O)(=O)NCc1ccccc1Cl,+,0,14,-2,-2,-1,i
CCCCC(=O)Nc1cc(OCC)c(NC(=S)NC)cc1OCC,i,-1,-14,-1,-3,1,x
COc1ccc(NC(=O)CCCc2c[nH]c3ccccc23)cc1OC,i,-19,11,-2,0,-1,x
COc1cc(C(C(=O)NC(C)(C)C)N(C(=O)CNC(=O)c2cccs2)c2ccccc2)cc(OC)c1OC (stereo unspecified),i,3,17,-2,8,-2,x
CSc1nsc(SCC(=O)Nc2ccc3c(c2)OCCO3)n1,i,-3,4,-3,-4,-4,x
CCCC(C(=O)Nc1ccc2c(C)cc(=O)oc2c1)c1ccccc1 (stereo unspecified),+,7,-2,-1,-7,-1,i
COc1ccc(/C=C2\SC(=S)N(CCC(=O)N3CCCCC3)C2=O)cc1,i,2,10,-3,2,-2,x
O=C(CSc1ccccc1)Nc1ccccc1C(=O)O,i,5,-4,-4,3,-1,x
CCCn1c(C)cc(C(=O)CN2C(=O)c3ccccc3S2(=O)=O)c1C,i,x,x,x,x,x,x
CCN(CC)S(=O)(=O)c1cccc(C(=O)Nc2nnc(C)s2)c1,i,0,-2,-5,0,-3,x
Cc1nc(Nc2cccc(C(C)O)c2)c2nnn(Cc3ccccc3F)c2n1 (stereo unspecified),+,2,10,-3,-8,0,i
CCOC(=O)c1nc(C)sc1-c1ccnn1S(=O)(=O)c1cccc(Cl)c1,+,6,-10,0,3,0,i
CN(C)c1ccc(N=Nc2ccc(S(N)(=O)=O)cc2)cc1,i,2,4,9.1*,-10,-3,x
O=C(CCN1C(=O)/C(=C\C=C\c2ccccc2)SC1=S)Nc1ccccc1C(=O)O,i,-7,-6,8.1*,-15,0,x
CCOc1ccccc1C(=O)Nc1cc2c(cc1N1CCCC1)n(CC)c(=O)n2CC,+,2,-6,0,-6,-1,i
COc1ccc(Nc2cc(C)nc3c(C)cccc23)cc1OC,i,-1,-8,-2,-1,10*,x
COc1ccccc1NC(=S)N(CCCN1CCOCC1)Cc1cccs1,i,-11,-5,-1,5,-1,x
Cc1cc(C)nc(SCc2ccc(C(=O)N/N=C3\CCCC(=O)C3)cc2)n1,i,1,31,-2,-10,1,x
COc1cccc(CNC(=O)c2nnn(-c3ccc(OC(F)(F)F)cc3)c2N)c1,i,-5,14,0,-2,-3,x
O=C(O)c1ccccc1C(=O)O,i,9,x,x,4,x,x
